Vif inh: HIV Vif self-association inhibitors, primary screen, imaging, HEK293T, single point. actives 0.35% (n = 340,000). HEK293T cells, Vif self-association by quenched fluorescence, 24 h. inhibition, % at 7.49 µM; in the data active = inhibition above about 50%, passing the limit was not always enough
SR-BI uptake up: activators of SR-BI mediated DiI-HDL uptake, primary screen, ldlA[mSR-BI] CHO cells, DiI fluorescence; 3 h; 100 = double the neutral-control signal; activation, % at 12.5 µM; actives 0.096% (n = 320,000); AID 504775, 2011;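 active = mean replicate activation of at least 60% and every replicate at or above 60%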
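Test system: SR-BI-overexpressing, LDLR-lacking CHO cells; Medium: Ham's F12 with 0.5% BSA, HEPES 25 mM, pH 7.4; Schedule: 3 h, 37 °C; Technique: bottom-read fluorescence, 550/595 nm.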
H9c2 TAG inh: inhibitors of triacylglycerol accumulation, primary screen, cell-based, uHTS, fluorescence, H9c2; actives 0.66% (n = 230,000); inhibition, % at 12.5 µM; H9c2 cells, Nile Red lipid (TAG) fluorescence; cells loaded with 200 µM oleic acid;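 active = pattern-corrected inhibition of lipid staining of at least 50% with the nuclear-stain viability signal not falling by more than 50%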
A1 inh: caspase 3/7 activation in MEF A1-2A-BIM cells, primary screen, A1 inhibitor project, cell-based, luminescence, HTS. Caspase-Glo 3/7 luminescence, 3 h; percent of clofoctol response, vehicle zero. caspase activation, % (test concentration not listed). actives 0.066% (n = 330,000);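 active = over half of replicate activation scores above 10%, or exactly half above 10 with the replicate mean above 10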
SR-BI HDL uptake: inhibitors of SR-BI mediated HDL lipid uptake, primary screen, ldlA[mSR-BI] cells, fluorescence, single point. inhibition, % at 12.5 µM. ldlA[mSR-BI] CHO cells, DiI-HDL uptake fluorescence, 3 h. Scavenger receptor class B member 1 (Mus musculus), Q61009. actives 0.96% (n = 320,000);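 active = mean replicate inhibition of at least 70% and a set share of replicates each scoring 70 or more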
Target sequence (Q61009 whole entry, looked up): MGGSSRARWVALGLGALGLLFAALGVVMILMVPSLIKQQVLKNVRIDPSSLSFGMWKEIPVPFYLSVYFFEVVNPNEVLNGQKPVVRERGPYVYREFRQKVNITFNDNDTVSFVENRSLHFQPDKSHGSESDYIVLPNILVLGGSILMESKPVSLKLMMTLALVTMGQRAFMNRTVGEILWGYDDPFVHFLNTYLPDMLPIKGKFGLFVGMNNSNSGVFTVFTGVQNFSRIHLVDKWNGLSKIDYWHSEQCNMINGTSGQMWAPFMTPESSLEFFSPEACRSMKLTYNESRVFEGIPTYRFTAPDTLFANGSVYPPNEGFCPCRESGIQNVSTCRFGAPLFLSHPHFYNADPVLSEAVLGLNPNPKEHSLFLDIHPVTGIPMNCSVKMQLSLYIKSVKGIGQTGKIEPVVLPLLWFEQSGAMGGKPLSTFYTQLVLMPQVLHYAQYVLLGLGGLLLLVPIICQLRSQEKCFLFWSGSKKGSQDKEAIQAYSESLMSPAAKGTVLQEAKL
Hits are given with their value. Compounds with a hit are over-represented: about 1.6% of the library has one in this group of screens.

What do the screens show for `COc1ccc(OCCN2CCC(C(=O)NC(c3ccccn3)c3ccccc3OC)CC2)cc1` (configuration not stated)?
Vif inh: 51; H9c2 TAG inh: inactive

How did C=CCN1C(=O)/C(=C2/Sc3ccccc3N2CCCS(=O)(=O)O)SC1=S do in these assays?
Vif inh: inactive; SR-BI uptake up: inactive; H9c2 TAG inh: inactive; A1 inh: inactive; SR-BI HDL uptake: inactive

What do the screens show for `CCOC(=O)c1sc2nc(N3CCOCC3)c3c(c2c1N)CCCC3`?
Vif inh: inactive; SR-BI uptake up: inactive; H9c2 TAG inh: inactive; A1 inh: inactive; SR-BI HDL uptake: 74

How did Cc1cnc(CN(C)C(=O)CC2C(=O)NCCN2CCCc2ccccc2)[nH]1 (configuration not stated) do in these assays?
Vif inh: inactive; SR-BI uptake up: inactive; H9c2 TAG inh: inactive; A1 inh: inactive; SR-BI HDL uptake: inactive

How did Nc1ccccc1-n1cccc1 do in these assays?
Vif inh: inactive; SR-BI uptake up: inactive; H9c2 TAG inh: inactive; A1 inh: inactive; SR-BI HDL uptake: inactive

What do the screens show for `Cc1ccc(C)c(NC(=O)C2(C)CC3c4ccccc4C2c2ccccc23)c1` (configuration not stated)?
Vif inh: inactive; A1 inh: inactive

Results for COCC(C)NC(=O)c1cc2cccc([N+](=O)[O-])c2[nH]1 (configuration not stated) ?
Vif inh: inactive; SR-BI uptake up: inactive; H9c2 TAG inh: inactive; A1 inh: inactive; SR-BI HDL uptake: inactive

How did O=C(CNC(=O)OCc1ccccc1)NCC(=O)Oc1ccc([N+](=O)[O-])cc1 do in these assays?
Vif inh: inactive; SR-BI uptake up: inactive; H9c2 TAG inh: inactive; SR-BI HDL uptake: inactive

Results for Cc1cc2oc3ccc(NCCCn4ccnc4)cc3c(=O)c2cc1C ?
Vif inh: 153.6; SR-BI uptake up: inactive; H9c2 TAG inh: inactive; A1 inh: inactive; SR-BI HDL uptake: inactive

What do the screens show for `CN1C(=O)CC(C(=O)Nc2ccccc2F)SC1=Nc1ccc2c(c1)OCO2` (configuration not stated)?
Vif inh: inactive; SR-BI uptake up: inactive; H9c2 TAG inh: inactive; A1 inh: inactive; SR-BI HDL uptake: 73

How did CCCOc1ccc(-c2c(C(=O)N/N=C/c3ccccc3)nnn2-c2nonc2N)cc1 do in these assays?
Vif inh: inactive; SR-BI uptake up: inactive; H9c2 TAG inh: inactive; A1 inh: inactive; SR-BI HDL uptake: 76.5

How did Nc1nc(CCl)nc(N(c2ccccc2)c2ccccc2)n1 do in these assays?
Vif inh: inactive; H9c2 TAG inh: 80; A1 inh: inactive

What do the screens show for `O=C(Nc1ccccc1N1CCCCC1)c1ccc(Cl)cc1`?
Vif inh: inactive; SR-BI uptake up: inactive; A1 inh: 7.3; SR-BI HDL uptake: inactive

What do the screens show for `Cc1ccc(OCc2cc(C(=O)NC3CCc4ccccc43)no2)cn1` (configuration not stated)?
Vif inh: inactive; A1 inh: inactive; SR-BI HDL uptake: inactive

What do the screens show for `Cc1noc(C)c1CS(=O)(=O)c1ccc([N+](=O)[O-])cc1`?
Vif inh: inactive; SR-BI uptake up: inactive; A1 inh: inactive; SR-BI HDL uptake: inactive

Results for O=C(NN1CCOCC1)c1ccc(Cl)s1 ?
Vif inh: inactive; SR-BI uptake up: inactive; H9c2 TAG inh: inactive; A1 inh: inactive; SR-BI HDL uptake: inactive

How did COc1ccc(-c2cc(-c3cccs3)c(C#N)c(SCC(=O)NCc3ccco3)n2)cc1 do in these assays?
Vif inh: 51.5; SR-BI uptake up: inactive; H9c2 TAG inh: inactive; A1 inh: inactive; SR-BI HDL uptake: inactive

Results for CC(=O)Nc1sc2c(c1-c1nc3ccccc3s1)CCN(C(C)C)C2 ?
Vif inh: inactive; SR-BI uptake up: inactive; H9c2 TAG inh: 92; A1 inh: inconclusive; SR-BI HDL uptake: inactive

What do the screens show for `COC(=O)CCSC(=S)N1CCOCC1`?
Vif inh: inactive; SR-BI uptake up: inactive; H9c2 TAG inh: inactive; A1 inh: inactive; SR-BI HDL uptake: inactive

What do the screens show for `C(=N\NC1=Nc2cccc3cccc1c23)/c1ccccn1`?
Vif inh: inactive; SR-BI uptake up: inactive; H9c2 TAG inh: 50.6; SR-BI HDL uptake: inactive

Results for CCOc1ccc(-c2c(C(=O)N/N=C/c3c[nH]c4ccccc34)nnn2-c2nonc2N)cc1 ?
Vif inh: inactive; SR-BI uptake up: inactive; A1 inh: inactive; SR-BI HDL uptake: 88.1

What do the screens show for `C#CCSc1nnc(-c2c[nH]c3ccccc23)n1C`?
Vif inh: inactive; SR-BI uptake up: inactive; H9c2 TAG inh: inactive; A1 inh: inactive; SR-BI HDL uptake: inactive

How did Cc1c(C)c2c(OCC(=O)N3CCC(C(=O)O)CC3)cc3c(c2oc1=O)CCC(C)(C)O3 do in these assays?
Vif inh: inactive; SR-BI uptake up: inactive; A1 inh: inactive; SR-BI HDL uptake: inactive

What do the screens show for `COc1ccc([C@H]2CC(=O)C=C(c3cccc4c3Oc3ccccc3S4)C2)cc1OC`?
Vif inh: inactive; SR-BI uptake up: inactive; H9c2 TAG inh: inactive; A1 inh: inactive; SR-BI HDL uptake: 80.2

What do the screens show for `NS(=O)(=O)c1ccc(NC(=S)Nc2ccc(S(=O)(=O)N3CCCC3)cc2)cc1`?
Vif inh: inactive; SR-BI uptake up: inactive; H9c2 TAG inh: inactive; A1 inh: inactive; SR-BI HDL uptake: inactive

What do the screens show for `O=[N+]([O-])c1ccc(Cl)cc1N/N=C/c1ccncc1`?
Vif inh: inactive; SR-BI uptake up: inactive; H9c2 TAG inh: inactive; A1 inh: inactive; SR-BI HDL uptake: inactive

Results for CCOC(=O)c1csc(NC(=O)c2ccc(OCC)cc2)n1 ?
Vif inh: inactive; SR-BI uptake up: inactive; H9c2 TAG inh: inactive; A1 inh: inactive; SR-BI HDL uptake: inactive

How did CCOc1cccc(NC(=O)C2CC(=O)N(C)C(=Nc3cccc(F)c3)S2)c1 (configuration not stated) do in these assays?
Vif inh: inactive; SR-BI uptake up: inactive; A1 inh: inactive; SR-BI HDL uptake: 73

What do the screens show for `Cc1ccc(C)c(SCC(=O)c2ccc[nH]2)c1`?
Vif inh: inactive; SR-BI uptake up: inactive; H9c2 TAG inh: inactive; A1 inh: inactive; SR-BI HDL uptake: inactive

What do the screens show for `Cc1c(NC(=O)c2cc(-c3ccc(F)cc3)nc3ccccc23)c(=O)n(-c2ccccc2)n1C`?
Vif inh: inactive; SR-BI uptake up: inactive; H9c2 TAG inh: inactive; A1 inh: inactive; SR-BI HDL uptake: 86

Results for COc1cc(NC(=O)c2ccccc2F)ccc1NC(=O)c1cc2ccccc2o1 ?
Vif inh: inactive; SR-BI uptake up: inactive; H9c2 TAG inh: inactive; A1 inh: 14; SR-BI HDL uptake: 87

How did CCOc1cc(NC(=S)Nc2ccccc2OC)c(OCC)cc1NC(=O)c1ccccc1C do in these assays?
Vif inh: inactive; SR-BI uptake up: inactive; A1 inh: inactive; SR-BI HDL uptake: 87

Screening data (PubChem)
